From ChEMBL document CHEMBL2331490, “Synthesis and in vitro evaluation of new derivatives of 2-substituted-6-fluorobenzo[d]thiazoles as cholinesterase inhibitors” (Bioorg Med Chem, 2013)

Tests used:
[1] = Lipophilicity, log P of the compound calculated using ChemOffice software
Cholinesterase = Cholinesterase (Equus caballus, UniProt P81908); assay: Inhibition of equine BChE using after 10 mins by Ellman's method
Outline: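 BChE from equine serum, diluted in phosphate buffer (0.1 M, pH 8). Catalytic activity in the final mixture was 0.14 U/mL. Enzyme was preincubated with compound (dioxane stock diluted in water) for 5 min at 25 °C. Then 0.5 mM DTNB and 0.25 mM acetylthiocholine were added, incubated 10 min at 25 °C, and absorbance read at 412 nm. IC50 taken from %inhibition versus concentration, 3 replicates.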

Acetylcholinesterase = Acetylcholinesterase (Electrophorus electricus, UniProt O42275); assay: Inhibition of Electrophorus electricus AChE using acetylthiocholine as substrate after 10 mins by Ellman's method
[2] = Lipophilicity, log k of the compound by HPLC analysis; assay type: physicochemical
Outline: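 Mobile phase MeOH/water 70:30, 1.0 mL/min, column at 45 °C, samples at 10 °C, photodiode array detection. log k calculated from k.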

MCF7 [3] = assay: Cytotoxicity against human MCF7 cells after 24 hrs by xCelligence RTCA SP assay; assay type: cell-based; conditions: MCF7, 24 h
Outline: (§1)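 MCF7 (p37) grown in DMEM with 10% FCS, penicillin-streptomycin and 0.01 mg/mL insulin. Seeded at 75.000 cells/well on impedance E-plates and monitored hourly as cell index. Treated in log phase with compounds in DMSO, 0.01–2500 µmol/L, in triplicate. CI normalized to the last point before addition. Vehicle control 0.1% DMSO; 10% DMSO as 0% viability. IC50 taken at 24 h.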

MCF7 [4] = assay: Growth inhibition of human MCF7 cells at 1000 umol/l measured immediately by xCelligence RTCA SP assay; assay type: cell-based; conditions: mcf7, 1000 µM
Outline: as §1

MCF7 [5] = assay: Growth inhibition of human MCF7 cells at 1000 umol/l measured after 24 hrs by xCelligence RTCA SP assay; assay type: cell-based; conditions: mcf7, 24 h, 1000 µM
Outline: as §1

HepG2 [6] = assay: Cytotoxicity against human HepG2 cells after 24 hrs by MTS assay; assay type: cell-based; conditions: HepG2, 24 h
Outline: (§2)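 HepG2 (p13) grown in MEM with 10% FBS, L-glutamine and non-essential amino acids at 37 °C, 5% CO2. Seeded at 10,000 cells/well and treated next day with compounds in DMSO, 12 concentrations (0.001–5000 or 0.001–2500 µmol/L), in triplicate. Controls were untreated cells, 10% DMSO (0% viability), no cells and vehicle. After 24 h, MTS reagent was added for 3.5 h at 37 °C and A490 was read. IC50 from curve fit.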

HepG2 [7] = assay: Growth inhibition of human HepG2 cells at >100 umol/l after 24 hrs by MTS assay; assay type: cell-based; conditions: hepg2, 24 h
Outline: as §2

HepG2 [8] = assay: Growth inhibition of human HepG2 cells at <100 umol/l after 24 hrs by MTS assay; assay type: cell-based; conditions: hepg2, 24 h
Outline: as §2

MCF7 [9] = assay: Growth inhibition of human MCF7 cells at 0.01 to 100 umol/l measured immediately by xCelligence RTCA SP assay; assay type: cell-based
Outline: as §1

MCF7 [10] = assay: Growth inhibition of human MCF7 cells at 2500 umol/l measured immediately by xCelligence RTCA SP assay; assay type: cell-based; conditions: mcf7, 2500 µM
Outline: as §1

MCF7 [11] = assay: Growth inhibition of human MCF7 cells at 2500 umol/l measured after 24 hrs by xCelligence RTCA SP assay; assay type: cell-based; conditions: mcf7, 24 h, 2500 µM
Outline: as §1

HepG2 [12] = assay: Growth inhibition of human HepG2 cells at >1000 umol/l after 24 hrs by MTS assay; assay type: cell-based; conditions: hepg2, 24 h
Outline: as §2

HepG2 [13] = assay: Growth inhibition of human HepG2 cells at <1000 umol/l after 24 hrs by MTS assay; assay type: cell-based; conditions: hepg2, 24 h
Outline: as §2

HepG2 [14] = assay: Growth inhibition of human HepG2 cells at >10 umol/l after 24 hrs by MTS assay; assay type: cell-based; conditions: hepg2, 24 h
Outline: as §2

Chain of Acetylcholinesterase (O42275 whole entry): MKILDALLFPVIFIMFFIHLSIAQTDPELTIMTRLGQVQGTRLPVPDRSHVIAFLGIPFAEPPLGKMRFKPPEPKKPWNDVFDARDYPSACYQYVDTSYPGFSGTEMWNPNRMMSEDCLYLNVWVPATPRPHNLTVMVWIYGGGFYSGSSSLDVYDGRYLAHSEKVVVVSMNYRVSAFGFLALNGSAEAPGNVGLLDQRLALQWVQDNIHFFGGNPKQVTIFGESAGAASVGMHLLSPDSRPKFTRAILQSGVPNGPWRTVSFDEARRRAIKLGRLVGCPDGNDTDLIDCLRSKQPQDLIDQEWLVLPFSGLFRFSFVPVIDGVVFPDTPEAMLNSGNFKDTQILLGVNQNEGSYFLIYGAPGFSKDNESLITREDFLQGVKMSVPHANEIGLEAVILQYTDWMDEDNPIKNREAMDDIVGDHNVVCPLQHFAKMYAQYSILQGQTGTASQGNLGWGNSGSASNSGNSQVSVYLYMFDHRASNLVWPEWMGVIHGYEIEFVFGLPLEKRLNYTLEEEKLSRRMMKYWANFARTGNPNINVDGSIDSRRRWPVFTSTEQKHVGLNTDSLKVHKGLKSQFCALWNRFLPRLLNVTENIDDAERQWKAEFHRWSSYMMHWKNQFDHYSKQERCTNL
Chain of Cholinesterase (P81908 whole entry): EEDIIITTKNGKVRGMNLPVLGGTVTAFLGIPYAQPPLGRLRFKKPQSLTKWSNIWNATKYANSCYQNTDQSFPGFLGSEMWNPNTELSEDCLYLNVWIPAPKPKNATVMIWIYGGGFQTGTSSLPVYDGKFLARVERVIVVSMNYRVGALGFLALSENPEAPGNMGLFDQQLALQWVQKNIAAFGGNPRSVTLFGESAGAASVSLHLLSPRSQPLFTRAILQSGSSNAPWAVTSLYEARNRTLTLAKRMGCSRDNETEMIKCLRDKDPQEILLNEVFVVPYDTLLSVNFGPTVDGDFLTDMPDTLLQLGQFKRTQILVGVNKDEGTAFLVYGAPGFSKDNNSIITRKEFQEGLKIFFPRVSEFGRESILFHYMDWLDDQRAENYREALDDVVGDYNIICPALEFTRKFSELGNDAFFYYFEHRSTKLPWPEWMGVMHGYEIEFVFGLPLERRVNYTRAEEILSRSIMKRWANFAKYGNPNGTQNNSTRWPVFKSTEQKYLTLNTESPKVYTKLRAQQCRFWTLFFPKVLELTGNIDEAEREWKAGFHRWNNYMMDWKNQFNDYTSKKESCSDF

Structure (SMILES) | logP [1] | IC50 (Cholinesterase) [µM] | IC50 (Acetylcholinesterase) [µM] | log K [2] | other results
CC(C)[C@H](NC(=O)OCC(F)(F)C(F)(F)C(F)(F)F)C(=O)N[C@H](C)c1nc2ccc(F)cc2s1 | 5.35 | 83.2 | 85.5 | 0.9218 | –
CCN(C)C(=O)Oc1cccc([C@H](C)N(C)C)c1 [RIVASTIGMINE] | 2.36 | – | – | – | –
CCCOC(=O)N[C@@H](CCC)C(=O)N[C@H](C)c1nc2ccc(F)cc2s1 | 4.01 | 19.3 | 28.5 | 0.5873 | –
CCC[C@H](NC(=O)OCC(F)(F)F)C(=O)N[C@H](C)c1nc2ccc(F)cc2s1 | 4.16 | 59 | 29.3 | 0.5825 | –
CCC[C@H](NC(=O)OCC(F)(F)C(F)F)C(=O)N[C@H](C)c1nc2ccc(F)cc2s1 | 4.11 | 43.9 | 30.7 | 0.5415 | –
CCCCOC(=O)N[C@@H](CCC)C(=O)N[C@H](C)c1nc2ccc(F)cc2s1 | 4.43 | 19.6 | 28 | 0.7231 | –
CC(C)[C@H](NC(=O)OCC(F)(F)F)C(=O)N[C@H](C)c1nc2ccc(F)cc2s1 | 4.15 | 72 | 49.4 | 0.5643 | –
CC(C)[C@H](NC(=O)OCCCl)C(=O)N[C@H](C)c1nc2ccc(F)cc2s1 | 3.88 | 54.2 | 47.5 | 0.5014 | –
CC(C)COC(=O)N[C@H](C(=O)N[C@H](C)c1nc2ccc(F)cc2s1)C(C)C | 4.39 | 41.1 | 49.3 | 0.7041 | –
CC(C)[C@H](NC(=O)OCC(F)(F)C(F)F)C(=O)N[C@H](C)c1nc2ccc(F)cc2s1 | 4.09 | 33.8 | 29 | 0.5237 | –
CC(C)[C@H](NC(=O)OCC(Cl)(Cl)Cl)C(=O)N[C@H](C)c1nc2ccc(F)cc2s1 | 4.89 | 26.6 | 30.3 | 0.8043 | –
COC(=O)N[C@H](C(=O)N[C@H](C)c1nc2ccc(F)cc2s1)C(C)C | 3.17 | 32 | 91.2 | 0.4113 | –
CCC[C@H](NC(=O)OC)C(=O)N[C@H](C)c1nc2ccc(F)cc2s1 | 3.19 | 20.4 | 48.8 | 0.4166 | –
CCCCOC(=O)N[C@H](C(=O)N[C@H](C)c1nc2ccc(F)cc2s1)C(C)C | 4.41 | 62.5 | 68.1 | 0.7135 | –
CCC[C@H](NC(=O)OCC(Cl)(Cl)Cl)C(=O)N[C@H](C)c1nc2ccc(F)cc2s1 | 4.91 | 62.7 | 28.6 | 0.8297 | –
CCCOC(=O)N[C@H](C(=O)N[C@H](C)c1nc2ccc(F)cc2s1)C(C)C | 3.99 | 70.4 | 109 | 0.5851 | IC50 (MCF7 [3]): 4390 µM; growth inhibition (GI) (MCF7 [4]): Toxic; growth inhibition (GI) (MCF7 [5]): Non-toxic; IC50 (HepG2 [6]): 1730 µM; growth inhibition (GI) (HepG2 [7]): Toxic; growth inhibition (GI) (HepG2 [8]): Non-toxic; growth inhibition (GI) (MCF7 [9]): Non-toxic; growth inhibition (GI) (MCF7 [10]): Toxic
CC(C)[C@H](NC(=O)OCCBr)C(=O)N[C@H](C)c1nc2ccc(F)cc2s1 | 4 | – | 47.2 | 0.5418 | –
CCOC(=O)N[C@H](C(=O)N[C@H](C)c1nc2ccc(F)cc2s1)C(C)C | 3.51 | 35.6 | 153 | 0.4834 | IC50 (MCF7 [3]): > 4390 µM; growth inhibition (GI) (MCF7 [4]): Toxic; growth inhibition (GI) (MCF7 [5]): Non-toxic; IC50 (HepG2 [6]): > 5000 µM; growth inhibition (GI) (MCF7 [11]): Non-toxic; growth inhibition (GI) (MCF7 [9]): Non-toxic; growth inhibition (GI) (MCF7 [10]): Toxic; growth inhibition (GI) (HepG2 [12]): Toxic; growth inhibition (GI) (HepG2 [13]): Non-toxic
CCC[C@H](NC(=O)OCC(F)(F)C(F)(F)C(F)(F)F)C(=O)N[C@H](C)c1nc2ccc(F)cc2s1 | 5.37 | 59.8 | 46 | 0.9463 | –
CCC[C@H](NC(=O)OC(C)C)C(=O)N[C@H](C)c1nc2ccc(F)cc2s1 | 3.84 | 32.2 | 21.3 | 0.5752 | IC50 (MCF7 [3]): 1210 µM; growth inhibition (GI) (MCF7 [4]): Toxic; IC50 (HepG2 [6]): 273 µM; growth inhibition (GI) (HepG2 [14]): Toxic; growth inhibition (GI) (MCF7 [9]): Non-toxic; growth inhibition (GI) (MCF7 [10]): Toxic
CCC[C@H](NC(=O)OCC(C)C)C(=O)N[C@H](C)c1nc2ccc(F)cc2s1 | 4.41 | 26.1 | 20.2 | 0.7063 | IC50 (MCF7 [3]): 612 µM; growth inhibition (GI) (MCF7 [4]): Toxic; IC50 (HepG2 [6]): 275 µM; growth inhibition (GI) (HepG2 [14]): Toxic; growth inhibition (GI) (MCF7 [9]): Non-toxic; growth inhibition (GI) (MCF7 [10]): Toxic
COc1ccc2c3c1O[C@H]1C[C@@H](O)C=C[C@@]31CCN(C)C2 [GALANTAMINE] | 1.41 | – | – | – | –
CC(C)OC(=O)N[C@H](C(=O)N[C@H](C)c1nc2ccc(F)cc2s1)C(C)C [BENTHIAVALICARB-ISOPROPYL] | 3.82 | 41.1 | 95 | 0.5725 | –
CCC[C@H](NC(=O)OCC)C(=O)N[C@H](C)c1nc2ccc(F)cc2s1 | 3.52 | 14.1 | 34.8 | 0.4873 | –
CCC[C@H](NC(=O)OCCCl)C(=O)N[C@H](C)c1nc2ccc(F)cc2s1 | 3.9 | 54.1 | 35.4 | 0.514 | –
